{"source": "paper PMC3188669", "about": "(Journal of medicinal chemistry, 2011)", "key": {"[1]": {"test_system": "human basal cell carcinoma (BCC1) cells", "assay": "PS uptake, retention and subcellular localization in BCC1 cells", "type": "cell-based", "settings": "for lowering of cellular uptake relative to PS 4: 30 min, 200 nM PS; for lowering of cellular uptake relative to PS 4 / subcellular localization after 30 min incubation: serum-free DMEM", "summary_of_the_method": "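Subconfluent BCC1 cells grown in DMEM with 10% FCS were washed twice in serum-free DMEM. They were incubated with test compound in DMEM with or without 10% FCS: 30 min serum-free at 0.2 μM or 3.2 μM, or 24 h at 3.2 μM. Cells were washed and imaged at 640X under phase contrast and fluorescence (Ex 410/40, Em 675/750 nm). Redistribution was imaged again after 4 h in compound- and serum-free DMEM.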"}, "STAT3": {"test_system": "STAT3", "assay": "Light-mediated photoreaction in BCC1 cells", "type": "cell-based, human", "settings": "2 h PS, 665 nm, 3 J/cm^2", "summary_of_the_method": "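Subconfluent BCC1 cells were incubated 2 h in serum-free DMEM with 2-fold serial dilutions of test compound and then washed. They were irradiated in serum-free medium at 37°C with 665 nm dye-laser light for 9 min and extracted immediately. Cell PS was measured by extract fluorescence (Ex 415, Em 667 nm). RIPA lysates (20 μg) were immunoblotted for STAT3, EGFR, p38 and P-p38 with ECL detection. STAT3 crosslinking was expressed as % monomer converted to dimer form I.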"}, "Colon26 cells [2]": {"test_system": "Colon26 cells", "assay": "In vitro photosensitizing efficacy, MTT assay", "type": "cell-based, mouse", "settings": "24 h incubation, variable light doses; for in vitro efficacy (PS 4, 12, 23): Colon26, 0.0625 μM", "summary_of_the_method": "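Colon26 cells were seeded at 3 × 10³ cells/well in RPMI with 10% FCS and left overnight. Test compound was added for 24 h at 37°C in the dark, then replaced with drug-free complete medium. Cells were irradiated at 0–4 J/cm² at the compound's absorption peak (660–674 nm), 3.2 mW/cm², using an argon-pumped dye laser. After 48 h in the dark, MTT was added for the last 4 h and formazan was dissolved in DMSO. A570 was read. Survival was plotted against light dose; 4 wells, 3 independent repeats.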"}, "Colon26 cells [3]": {"test_system": "Colon26 cells", "assay": "PS uptake by Colon26 cells, flow cytometry", "type": "cell-based, mouse", "settings": "24 h post incubation", "summary_of_the_method": "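Colon26 cells were seeded at 0.33 × 10⁶/well and left overnight. Test compound was added at 100, 200, 400 or 800 nM in triplicate at 37°C, with compound-free wells for autofluorescence. Cells were trypsinised, neutralised in cold medium with 2% FCS, spun at 500 g for 5 min at 4°C, and resuspended in cold PBS/2% FCS on ice in the dark. Flow cytometry used Ex 633 nm and Em 730±45 nm, 10,000 events; mean fluorescence of triplicates minus autofluorescence.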"}, "Colon26 tumors [4]": {"test_system": "Colon26 tumors", "assay": "PET imaging and biodistribution in BALB/c mice bearing Colon26 tumors", "type": "in vivo", "settings": "for time post injection giving the best imaging contrast: PET"}, "Colon26 tumors [5]": {"test_system": "Colon26 tumors", "assay": "In vivo optical fluorescence imaging in BALB/c mice bearing Colon26 tumors", "settings": "for tumor versus skin fluorescence after tumor removal: 1 μmol/kg, 24 h post injection", "summary_of_the_method": "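Colon26 cells (1×10⁶ in 50 μL serum-free RPMI) were injected subcutaneously into the right posterior axilla and grown to 4–5 mm. Hair was removed the day before dosing. Mice were imaged under ip ketamine/xylazine with 540/40 nm illumination and a long-pass filter for 667/676 nm emission, and autofluorescence was removed by spectral unmixing. Tumor ROI was 20 mm, mean ± SD of 3 mice. After imaging, the tumor was excised and the skin flap imaged.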"}, "Colon26 tumors [6]": {"test_system": "Colon26 tumors", "assay": "In vivo PDT efficacy in BALB/c mice bearing Colon26 tumors", "settings": "1.0 μmol/kg, light 128 J/cm^2, 14 mW/cm^2 at 24 h post injection, 10 mice/group", "summary_of_the_method": "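Hair around the subcutaneous tumor was removed. At 4–5 mm diameter, mice received test compound at 1 μmol/kg. At 24 h, unanaesthetised mice restrained in holders were irradiated at 660–674 nm according to compound, with power monitored throughout. Mice were checked daily and volume was calculated as L×W²/2. Cure meant no palpable tumor by day 60–90; mice were euthanised at 400 mm³.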"}}}
{"compound": "CCC1=C(C)c2cc3[nH]c(cc4nc(c5c6[nH]c(cc1n2)c(C)c6C(=O)C5)C(CCC(=O)OC)[C@@H]4C)c(C)c3C(C)OCc1cccc(I)c1", "note": "(stereo partly drawn) [PS 1, Methyl 3-devinyl-3-{1′-(m-iodobenzyoxy)-ethyl}pyropheophoride-a]", "values": [{"measurement": "subcellular localization after subsequent 4 h incubation in PS-free medium", "setting": "[1]; 3.2 μM PS 1 or 0.2 μM PS 4", "value": "lysosomal compartment"}, {"measurement": "lowering of cellular uptake relative to PS 4", "setting": "[1]", "value": "> 100", "unit": "fold"}, {"measurement": "fluorescence (uptake) in presence of 10% fetal calf serum", "setting": "[1]; data not shown", "value": "~ 5 fold lower"}, {"measurement": "subcellular localization after 30 min incubation", "setting": "[1]", "value": "mitochondrial compartment"}, {"measurement": "photoreaction quantifiable by the biochemical markers", "setting": "STAT3", "value": "ineffective"}]}
{"compound": "CCC1=C(C)c2cc3[nH]c(cc4nc(c5c6[nH]c(cc1n2)c(C)c6C(=O)C5)C(CCC(=O)O)[C@@H]4C)c(C)c3C(C)OCc1cccc(I)c1", "note": "(stereo partly drawn) [PS 4, 3-devinyl-3-{1′-(m-iodobenzyoxy)-ethyl} pyropheophoride-a]", "values": [{"measurement": "subcellular localization after 30 min incubation", "setting": "[1]", "value": "mitochondrial compartment"}, {"measurement": "in vitro efficacy (PS 4, 12, 23)", "setting": "Colon26 cells [2]", "value": "comparable in vitro efficacy"}, {"measurement": "relative PDT efficacy in vitro (PS 1, 4, 7)", "setting": "Colon26 cells [2]; Colon26, 0.3 μM", "value": "most effective"}, {"measurement": "PS uptake by Colon26 cells (rank order)", "setting": "Colon26 cells [3]", "value": "PS 4 ≥ 23 > 12"}, {"measurement": "time post injection giving the best imaging contrast", "setting": "Colon26 tumors [4]; BALB/c mice, Colon26 tumor", "value": 72, "unit": "h"}, {"measurement": "tumor versus skin fluorescence after tumor removal", "setting": "Colon26 tumors [5]", "value": "tumor avid"}]}
{"compound": "CCC1=C(C)c2cc3[nH]c(cc4nc(c5c6[nH]c(cc1n2)c(C)c6C(=O)C5)C(CCC(=O)O)[C@@H]4C)c(C)c3C(C)OCc1cccc([124I])c1", "note": "(stereo partly drawn) [PS 6]", "values": [{"measurement": "tumor uptake (PET)", "setting": "Colon26 tumors [4]; 24, 48 and 72 h post injection", "value": "significant tumor uptake"}, {"measurement": "time of maximum tumor uptake post injection", "setting": "Colon26 tumors [4]; BALB/c mice, Colon26 tumor", "value": 24, "unit": "h"}, {"measurement": "time post injection giving the best imaging contrast", "setting": "Colon26 tumors [4]; BALB/c mice, Colon26 tumor", "value": 72, "unit": "h"}]}
{"compound": "CCc1c(C)c2cc3nc(c4c5[nH]c(cc6nc(cc1[nH]2)C(C)=C6C(C)OCc1cccc(I)c1)c(C)c5C(=O)C4)[C@@H](CCC(=O)O)[C@@H]3C", "note": "(stereo partly drawn) [PS 12, 3-devinyl-3-ethyl-8-{1′-(m-iodobenzyoxy)-ethyl}-pyropheophoride-a]", "values": [{"measurement": "in vitro efficacy (PS 4, 12, 23)", "setting": "Colon26 cells [2]", "value": "comparable in vitro efficacy"}, {"measurement": "PS uptake by Colon26 cells (rank order)", "setting": "Colon26 cells [3]", "value": "PS 4 ≥ 23 > 12"}, {"measurement": "tumor uptake by fluorescence imaging", "setting": "Colon26 tumors [5]; 1.0 μmol/kg i.v., 24, 48 and 72 h post-injection, 3 mice/group", "value": "lower tumor uptake"}]}
{"compound": "CC[C@H]1c2cc3[nH]c4c(c5nc(cc6[nH]c(cc(n2)[C@@H]1C)c(C(C)OCc1cccc(I)c1)c6C)C(C)=C5CCC(=O)O)CC(=O)c4c3C", "note": "(stereo partly drawn) [PS 23, 3-deacetyl-3-(1′-m-iodobenzyloxyethyl)-7,8-dihydrophylloerythrin]", "values": [{"measurement": "lowering of cellular uptake relative to PS 4", "setting": "[1]", "value": 2, "unit": "fold"}, {"measurement": "in vitro efficacy (PS 4, 12, 23)", "setting": "Colon26 cells [2]", "value": "comparable in vitro efficacy"}, {"measurement": "PS uptake by Colon26 cells (rank order)", "setting": "Colon26 cells [3]", "value": "PS 4 ≥ 23 > 12"}, {"measurement": "tumor versus skin fluorescence after tumor removal", "setting": "Colon26 tumors [5]", "value": "tumor avid"}]}
{"compound": "CC[C@H]1c2cc3[nH]c4c(c5nc(cc6[nH]c(cc(n2)[C@@H]1C)c(C(C)OCc1cccc([124I])c1)c6C)C(C)=C5CCC(=O)O)CC(=O)c4c3C", "note": "(stereo partly drawn) [PS 27]", "values": [{"measurement": "time post injection giving the best imaging contrast", "setting": "Colon26 tumors [4]; BALB/c mice, Colon26 tumor", "value": 72, "unit": "h"}]}
{"compound": "Peglate 3-devinyl-3-{1′-(m-iodobenzyoxy)ethyl}pyropheophoride-a [PS 7]", "values": [{"measurement": "cellular uptake in presence of serum proteins versus serum-free", "setting": "[1]; 3.2 μM, 24 h, 10% fetal calf serum", "value": "several-fold higher"}, {"measurement": "subcellular localization after 24 h incubation", "setting": "[1]; 3.2 μM, regardless of the incubation conditions", "value": "endosomal/lysosomal compartment"}, {"measurement": "lowering of cellular uptake relative to PS 4", "setting": "[1]", "value": "> 100", "unit": "fold"}, {"measurement": "photoreaction quantifiable by the biochemical markers", "setting": "STAT3", "value": "ineffective"}, {"measurement": "tumor cure (tumor-free on day 60), first series (Fig. 7A)", "setting": "Colon26 tumors [6]", "value": "ineffective"}]}
